Laboratory results reported in ChEMBL document CHEMBL5236549, “Discovery of 2-Sulfinyl-Diazabicyclooctane Derivatives, Potential Oral β-Lactamase Inhibitors for Infections Caused by Serine β-Lactamase-Producing Enterobacterales” (J Med Chem, 2021).
Converted amounts (≈) assume the structure as drawn.

Assays:
[1] = Stability of the compound in phosphate buffer at pH 7.0 assessed as parent compound remaining at 40 degreeC measured after 16 hrs; format: physicochemical; details: read-out: Stability
Outline: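 Compound held in pH 7.0 phosphate buffer at 40 °C for 16 h; amount remaining reported as %.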

[2] = Tmax in rat at 5 mg/kg,po by LC/MS/MS analysis; format: ADME, organism-based; details: in vivo
[3] = AUC in monkey at 10 mg/kg,po by LC/MS/MS analysis; format: ADME, organism-based, Macaca mulatta; design: dose 10 mg/kg, route po; details: rhesus monkey, in vivo
Outline: (§1)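 Plasma of the parent acid measured by LC/MS/MS (methanol precipitation, positive ESI, external standard); oral values follow prodrug dosing (rat fed, dog and monkey fasted). AUC from 0 h to last time point by linear trapezoid; F from oral AUC versus iv AUC of the parent. N = 2 (rat, dog), N = 3 (monkey, mouse).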

[4] = Oral bioavailability in rat at 5 mg/kg by LC/MS/MS analysis; format: ADME, organism-based; details: in vivo; outline: as §1
[5] = Oral bioavailability in dog at 10 mg/kg by LC/MS/MS analysis; format: ADME, organism-based, Canis lupus familiaris; details: in vivo; outline: as §1
[6] = Tmax in monkey at 10 mg/kg,po by LC/MS/MS analysis; format: ADME, organism-based, Macaca mulatta; details: rhesus monkey, in vivo
[7] = Cmax in dog at 10 mg/kg,po by LC/MS/MS analysis; format: ADME, organism-based, Canis lupus familiaris; design: dose 10 mg/kg, route po; details: in vivo; outline: as §1
[8] = Cmax in rat at 5 mg/kg,po by LC/MS/MS analysis; format: ADME, organism-based; design: dose 5 mg/kg, route po; details: in vivo; outline: as §1
[9] = Cmax in monkey at 10 mg/kg,po by LC/MS/MS analysis; format: ADME, organism-based, Macaca mulatta; design: dose 10 mg/kg, route po; details: rhesus monkey, in vivo; outline: as §1
[10] = Oral bioavailability in monkey at 10 mg/kg by LC/MS/MS analysis; format: ADME, organism-based, Macaca mulatta; details: rhesus monkey, in vivo; outline: as §1
[11] = AUC in dog at 10 mg/kg,po by LC/MS/MS analysis; format: ADME, organism-based, Canis lupus familiaris; design: dose 10 mg/kg, route po; details: in vivo; outline: as §1
[12] = Tmax in dog at 10 mg/kg,po by LC/MS/MS analysis; format: ADME, organism-based, Canis lupus familiaris; details: in vivo
[13] = AUC in rat at 5 mg/kg,po by LC/MS/MS analysis; format: ADME, organism-based; design: dose 5 mg/kg, route po; details: in vivo; outline: as §1
Escherichia coli [14] = assay: Antibacterial activity against Escherichia coli ATCC SR09613 assessed as inhibition of bacterial growth incubated for 16 to 20 hrs by CLSI based two-fold serial dilution method
Klebsiella pneumoniae [15] = assay: Antibacterial activity against Klebsiella pneumoniae ATCC BAA1705 assessed as reduction in bacterial growth by measuring minimum potentiating concentration incubated for 16 to 20 hrs by CLSI based two-fold serial dilution method; details: time 16-20 hrs
Klebsiella pneumoniae [16] = assay: Antibacterial activity against Klebsiella pneumoniae SR200487 assessed as inhibition of bacterial growth incubated for 16 to 24 hrs by CLSI based two-fold serial dilution method; format: functional; details: time 16-24 hrs
Outline: (§2)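 CLSI broth microdilution in cation-adjusted Mueller Hinton broth, twofold serial dilutions, about 5 × 10⁴ cfu/well from OD625, 35 °C for 16−20 h. MIC is the lowest concentration with no visible growth.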

Klebsiella pneumoniae [17] = assay: Antibacterial activity against Klebsiella pneumoniae ATCC SR201218 assessed as reduction in bacterial growth by measuring minimum […] concentration incubated for 16 to 24 hrs by CLSI based two-fold serial dilution method; format: functional; details: time 16-24 hrs
Outline: (§3)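 MPC₁ by broth microdilution: twofold serial dilutions of inhibitor in cation-adjusted Mueller Hinton broth containing ceftibuten at 1 μg/mL. Inoculum about 5 × 10⁴ cfu/well final, set from OD625. Incubation at 35 °C for 16−20 h. […] N = 1.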

Enterobacter cloacae [18] = assay: Antibacterial activity against Enterobacter cloacae SR200030 assessed as inhibition of bacterial growth incubated for 16 to 24 hrs by CLSI based two-fold serial dilution method; format: functional; details: time 16-24 hrs; outline: as §2
[19] = Inhibition of bacterial beta-lactamase CMY-2 using nitrocefin as substrate incubated for 20 mins; design: species or system Bacteria
Outline: (§4)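 Nitrocefin hydrolysis read by absorbance. Enzyme titrated to give about 0.2 absorbance change over the no-enzyme control. Enzyme added to nitrocefin (final 50 μg/mL) plus inhibitor, no preincubation, read after 20 min at 35 °C. IC50 is 50% reduction of hydrolysis. N = 1.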

Klebsiella pneumoniae [20] = assay: Antibacterial activity against Klebsiella pneumoniae ATCC SR201218 assessed as inhibition of bacterial growth incubated for 16 to 20 hrs by CLSI based two-fold serial dilution method
Klebsiella pneumoniae [21] = assay: Antibacterial activity against Klebsiella pneumoniae SR09635 assessed as reduction in bacterial growth by measuring minimum […] concentration incubated for 16 to 20 hrs by CLSI based two-fold serial dilution method; details: time 16-20 hrs
Klebsiella pneumoniae [22] = assay: Antibacterial activity against Klebsiella pneumoniae SR200263 assessed as inhibition of bacterial growth incubated for 16 to 24 hrs by CLSI based two-fold serial dilution method; format: functional; details: time 16-24 hrs; outline: as §2
Klebsiella pneumoniae [23] = assay: Antibacterial activity against Klebsiella pneumoniae SR09603 assessed as reduction in bacterial growth by measuring minimum […] concentration incubated for 16 to 20 hrs by CLSI based two-fold serial dilution method; details: time 16-20 hrs
Enterobacter cloacae [24] = assay: Antibacterial activity against Enterobacter cloacae SR200030 assessed as reduction in bacterial growth by measuring minimum […] concentration incubated for 16 to 24 hrs by CLSI based two-fold serial dilution method; format: functional; details: time 16-24 hrs
Outline: (§5)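 Inhibitor twofold serially diluted in cation-adjusted Mueller Hinton broth containing ceftibuten 1 μg/mL. About 5 × 10⁴ cfu/well, 35 °C for 16−20 h. […] N = 1.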

Klebsiella pneumoniae [25] = assay: Antibacterial activity against Klebsiella pneumoniae SR201325 assessed as inhibition of bacterial growth incubated for 16 to 20 hrs by CLSI based two-fold serial dilution method
Escherichia coli [26] = assay: Antibacterial activity against Escherichia coli ATCC SR34100 assessed as reduction in bacterial growth by measuring minimum […] concentration incubated for 16 to 24 hrs by CLSI based two-fold serial dilution method; format: functional; details: time 16-24 hrs; outline: as §3
Enterobacter cloacae [27] = assay: Antibacterial activity against Enterobacter cloacae SR36276 assessed as reduction in bacterial growth by measuring minimum […] concentration incubated for 16 to 20 hrs by CLSI based two-fold serial dilution method; details: time 16-20 hrs
Klebsiella pneumoniae [28] = assay: Antibacterial activity against Klebsiella pneumoniae SR09635 assessed as inhibition of bacterial growth incubated for 16 to 20 hrs by CLSI based two-fold serial dilution method
[29] = Inhibition of bacterial beta-lactamase OXA-48 using nitrocefin as substrate incubated for 20 mins; design: species or system Bacteria; outline: as §4
Klebsiella pneumoniae [30] = assay: Antibacterial activity against Klebsiella pneumoniae ATCC BAA1705 assessed as inhibition of bacterial growth incubated for 16 to 20 hrs by CLSI based two-fold serial dilution method
Klebsiella pneumoniae [31] = assay: Antibacterial activity against Klebsiella pneumoniae SR100758 assessed as reduction in bacterial growth by measuring minimum […] concentration incubated for 16 to 24 hrs by CLSI based two-fold serial dilution method; format: functional; details: time 16-24 hrs; outline: as §5
Enterobacter cloacae [32] = assay: Antibacterial activity against Enterobacter cloacae SR100108 assessed as reduction in bacterial growth by measuring minimum […] concentration incubated for 16 to 20 hrs by CLSI based two-fold serial dilution method; details: time 16-20 hrs
Escherichia coli [33] = assay: Antibacterial activity against Escherichia coli ATCC SR09613 assessed as reduction in bacterial growth by measuring minimum […] concentration incubated for 16 to 24 hrs by CLSI based two-fold serial dilution method; format: functional; details: time 16-24 hrs; outline: as §3
Enterobacter cloacae [34] = assay: Antibacterial activity against Enterobacter cloacae SR100108 assessed as inhibition of bacterial growth incubated for 16 to 20 hrs by CLSI based two-fold serial dilution method
Klebsiella pneumoniae [35] = assay: Antibacterial activity against Klebsiella pneumoniae SR200263 assessed as reduction in bacterial growth by measuring minimum […] concentration incubated for 16 to 20 hrs by CLSI based two-fold serial dilution method; details: time 16-20 hrs
Escherichia coli [36] = assay: Antibacterial activity against Escherichia coli ATCC SR34100 assessed as inhibition of bacterial growth incubated for 16 to 20 hrs by CLSI based two-fold serial dilution method
Klebsiella pneumoniae [37] = assay: Antibacterial activity against Klebsiella pneumoniae SR100758 assessed as inhibition of bacterial growth incubated for 16 to 24 hrs by CLSI based two-fold serial dilution method; format: functional; details: time 16-24 hrs; outline: as §2
Klebsiella pneumoniae [38] = assay: Antibacterial activity against Klebsiella pneumoniae SR200487 assessed as reduction in bacterial growth by measuring minimum […] concentration incubated for 16 to 20 hrs by CLSI based two-fold serial dilution method; details: time 16-20 hrs
Klebsiella pneumoniae [39] = assay: Antibacterial activity against Klebsiella pneumoniae SR09603 assessed as inhibition of bacterial growth incubated for 16 to 20 hrs by CLSI based two-fold serial dilution method
Enterobacter cloacae [40] = assay: Antibacterial activity against Enterobacter cloacae SR36276 assessed as inhibition of bacterial growth incubated for 16 to 20 hrs by CLSI based two-fold serial dilution method
[41] = Inhibition of bacterial beta-lactamase KPC-2 using nitrocefin as substrate incubated for 20 mins; design: species or system Bacteria; outline: as §4
Klebsiella pneumoniae [42] = assay: Antibacterial activity against Klebsiella pneumoniae SR201325 assessed as reduction in bacterial growth by measuring minimum […] concentration incubated for 16 to 24 hrs by CLSI based two-fold serial dilution method; format: functional; details: time 16-24 hrs; outline: as §5
[43] = Stability in rat serum assessed as compound remaining at 5 micromol/L incubated for 30 mins by LC-MS/MS analysis; format: ADME, cell-free; details: dose 5 µmol/L, read-out: Stability
Outline: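 Pooled rat serum incubated with 5 μmol/L compound for 30 min at 37 °C, in duplicate; aliquot mixed with methanol, centrifuged, supernatant analysed by LC/MS/MS for % remaining.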

[44] = Inhibition of bacterial beta-lactamase CTX-M-15 using nitrocefin as substrate incubated for 20 mins; design: species or system Bacteria
[45] = Total clearance in rat by LC-MS/MS analysis; format: ADME; details: in vivo

CC(C)OC(=O)[C@@H](F)ON1C(=O)N2C[C@H]1CC[C@H]2[S@@+](C)[O-]
remaining at 16 h [1]: 56%
Tmax [2]: 30 min
AUC [3]: 7060 ng·h/mL
bioavailability [4]: 67.6%
bioavailability [5]: 48.1%
Tmax [6]: 1 h
Cmax [7]: 7390 ng/mL
Cmax [8]: 1700 ng/mL
Cmax [9]: 4380 ng/mL
bioavailability [10]: 25.5%
AUC [11]: 18400 ng·h/mL
Tmax [12]: 48 min
AUC [13]: 2090 ng·h/mL

NC(=O)[C@@H]1CC[C@@H]2CN1C(=O)N2OS(=O)(=O)O [AVIBACTAM]
MIC (Escherichia coli [14]): 16 µg/mL (≈ 60.3 µM)
MPC (Klebsiella pneumoniae [15]): 0.125 µg/mL
MIC (Klebsiella pneumoniae [16]): > 32 µg/mL
MPC (Klebsiella pneumoniae [17]): 1 µg/mL
MIC (Enterobacter cloacae [18]): 32 µg/mL (≈ 121 µM)
IC50 [19]: 59 nM
MIC (Klebsiella pneumoniae [20]): > 32 µg/mL
MPC (Klebsiella pneumoniae [21]): 0.5 µg/mL
MIC (Klebsiella pneumoniae [22]): > 32 µg/mL
MPC (Klebsiella pneumoniae [23]): 8 µg/mL
MPC (Enterobacter cloacae [24]): 16 µg/mL
MIC (Klebsiella pneumoniae [25]): 32 µg/mL (≈ 121 µM)
MPC (Escherichia coli [26]): 0.125 µg/mL
MPC (Enterobacter cloacae [27]): 4 µg/mL
MIC (Klebsiella pneumoniae [28]): > 32 µg/mL
IC50 [29]: 5.7 µM
MIC (Klebsiella pneumoniae [30]): 32 µg/mL (≈ 121 µM)
MPC (Klebsiella pneumoniae [31]): 2 µg/mL
MPC (Enterobacter cloacae [32]): 8 µg/mL
MPC (Escherichia coli [33]): 0.5 µg/mL
MIC (Enterobacter cloacae [34]): 32 µg/mL (≈ 121 µM)
MPC (Klebsiella pneumoniae [35]): 0.063 µg/mL
MIC (Escherichia coli [36]): 16 µg/mL (≈ 60.3 µM)
MIC (Klebsiella pneumoniae [37]): > 32 µg/mL
MPC (Klebsiella pneumoniae [38]): 4 µg/mL
MIC (Klebsiella pneumoniae [39]): > 32 µg/mL
MIC (Enterobacter cloacae [40]): 32 µg/mL (≈ 121 µM)
IC50 [41]: 72 nM
MPC (Klebsiella pneumoniae [42]): 2 µg/mL

NS(=O)(=O)[C@@H]1CC[C@@H]2CN1C(=O)N2O[C@H](F)C(=O)[O-].[Na+]
remaining at 16 h [1]: 91%
remaining at 0.5 h, 5 µM [43]: 78%
IC50 [19]: 1110 nM
IC50 [44]: 249 nM
IC50 [41]: 977 nM
clearance [45]: 19.8 mL/min/kg

CCOC(=O)[C@@H](F)ON1C(=O)N2C[C@H]1CC[C@H]2[S@@+](C)[O-]
remaining at 16 h [1]: 11%
Tmax [2]: 30 min
AUC [3]: 8320 ng·h/mL
bioavailability [4]: 74.4%
bioavailability [5]: 68.3%
Tmax [6]: 1 h
Cmax [7]: 10600 ng/mL
Cmax [8]: 2150 ng/mL
Cmax [9]: 4510 ng/mL
bioavailability [10]: 29.9%
AUC [11]: 26000 ng·h/mL
Tmax [12]: 60 min
AUC [13]: 2300 ng·h/mL

NS(=O)(=O)[C@@H]1CC[C@@H]2CN1C(=O)N2OC(F)(F)C(=O)O.[Na+]
remaining at 16 h [1]: 55%
remaining at 0.5 h, 5 µM [43]: 39%
IC50 [19]: 1340 nM
IC50 [44]: 104 nM
IC50 [41]: 52 nM
clearance [45]: 84.5 mL/min/kg
